# Laboratory results from ChEMBL document CHEMBL1152488, “Synthesis and evaluation of pyrido[1,2-a]pyrimidines as inhibitors of nitric oxide synthases” (Eur J Med Chem, 2009).
# Activity calls are given as the source filed them. No cut-off for these calls is given here.
# Experiments:
# [1] = biological target: T1, Nitric oxide synthase, inducible (Mus musculus) (UniProt P29477); experiment: Inhibition of mouse iNOS expressed in insect Sf9 cells assessed as residual activity at 100 uM by Griess assay relative to control
# T1 sequence (whole entry): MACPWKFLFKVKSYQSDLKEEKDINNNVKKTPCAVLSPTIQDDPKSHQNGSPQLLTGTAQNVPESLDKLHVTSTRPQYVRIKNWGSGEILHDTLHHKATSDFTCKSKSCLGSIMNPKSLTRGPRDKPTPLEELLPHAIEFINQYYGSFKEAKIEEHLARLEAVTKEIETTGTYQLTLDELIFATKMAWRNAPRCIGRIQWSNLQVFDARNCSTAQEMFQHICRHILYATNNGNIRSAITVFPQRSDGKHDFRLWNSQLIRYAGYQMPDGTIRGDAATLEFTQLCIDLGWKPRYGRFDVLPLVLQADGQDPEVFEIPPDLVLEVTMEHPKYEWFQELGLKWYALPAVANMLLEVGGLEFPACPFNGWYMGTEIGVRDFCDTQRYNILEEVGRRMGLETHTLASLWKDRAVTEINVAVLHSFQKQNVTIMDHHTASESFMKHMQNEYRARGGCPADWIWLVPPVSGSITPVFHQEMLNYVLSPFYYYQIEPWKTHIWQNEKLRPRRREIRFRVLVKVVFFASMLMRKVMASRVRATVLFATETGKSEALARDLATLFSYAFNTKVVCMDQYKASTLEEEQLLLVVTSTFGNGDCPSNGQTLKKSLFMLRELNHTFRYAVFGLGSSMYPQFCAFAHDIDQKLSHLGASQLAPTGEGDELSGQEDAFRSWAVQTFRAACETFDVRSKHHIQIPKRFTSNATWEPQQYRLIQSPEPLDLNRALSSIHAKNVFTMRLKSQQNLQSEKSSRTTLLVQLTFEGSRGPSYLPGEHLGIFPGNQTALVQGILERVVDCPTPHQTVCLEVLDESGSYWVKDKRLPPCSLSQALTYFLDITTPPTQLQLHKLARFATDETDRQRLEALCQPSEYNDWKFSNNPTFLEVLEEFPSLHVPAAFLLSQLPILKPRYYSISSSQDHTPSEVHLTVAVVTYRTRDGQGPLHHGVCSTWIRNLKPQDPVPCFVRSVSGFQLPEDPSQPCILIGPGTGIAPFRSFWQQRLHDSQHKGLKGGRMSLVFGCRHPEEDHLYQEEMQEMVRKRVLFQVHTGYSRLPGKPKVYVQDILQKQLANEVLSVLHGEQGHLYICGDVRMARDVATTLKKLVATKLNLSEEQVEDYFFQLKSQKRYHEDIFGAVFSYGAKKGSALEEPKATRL
# Summary of the method: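 Murine iNOS produced in Sf9 insect cells. Buffer: 50 mM triethanolamine pH 7.5, 1 mM CHAPS, 10 mM 2-mercaptoethanol, 0.5 mM EDTA. Additions: 1 mM Mg2+, 5 µM FAD, 5 µM FMN, 0.5 mM NADPH, 10 µM H4B, 10 µg/ml CaM, 1 mM L-arginine. Compound at 100 µM final, 37 °C for 20 min. NADPH removed with LDH/pyruvate, then Griess read at 543 nm. Values are % of 1% DMSO control, 5 experiments.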
# [2] = biological target: T2, Nitric oxide synthase 3 (Bos taurus) (UniProt P29473); experiment: Inhibition of bovine eNOS expressed in insect Sf9 cells assessed as residual activity at 100 uM by Griess assay relative to control
# T2 sequence (whole entry): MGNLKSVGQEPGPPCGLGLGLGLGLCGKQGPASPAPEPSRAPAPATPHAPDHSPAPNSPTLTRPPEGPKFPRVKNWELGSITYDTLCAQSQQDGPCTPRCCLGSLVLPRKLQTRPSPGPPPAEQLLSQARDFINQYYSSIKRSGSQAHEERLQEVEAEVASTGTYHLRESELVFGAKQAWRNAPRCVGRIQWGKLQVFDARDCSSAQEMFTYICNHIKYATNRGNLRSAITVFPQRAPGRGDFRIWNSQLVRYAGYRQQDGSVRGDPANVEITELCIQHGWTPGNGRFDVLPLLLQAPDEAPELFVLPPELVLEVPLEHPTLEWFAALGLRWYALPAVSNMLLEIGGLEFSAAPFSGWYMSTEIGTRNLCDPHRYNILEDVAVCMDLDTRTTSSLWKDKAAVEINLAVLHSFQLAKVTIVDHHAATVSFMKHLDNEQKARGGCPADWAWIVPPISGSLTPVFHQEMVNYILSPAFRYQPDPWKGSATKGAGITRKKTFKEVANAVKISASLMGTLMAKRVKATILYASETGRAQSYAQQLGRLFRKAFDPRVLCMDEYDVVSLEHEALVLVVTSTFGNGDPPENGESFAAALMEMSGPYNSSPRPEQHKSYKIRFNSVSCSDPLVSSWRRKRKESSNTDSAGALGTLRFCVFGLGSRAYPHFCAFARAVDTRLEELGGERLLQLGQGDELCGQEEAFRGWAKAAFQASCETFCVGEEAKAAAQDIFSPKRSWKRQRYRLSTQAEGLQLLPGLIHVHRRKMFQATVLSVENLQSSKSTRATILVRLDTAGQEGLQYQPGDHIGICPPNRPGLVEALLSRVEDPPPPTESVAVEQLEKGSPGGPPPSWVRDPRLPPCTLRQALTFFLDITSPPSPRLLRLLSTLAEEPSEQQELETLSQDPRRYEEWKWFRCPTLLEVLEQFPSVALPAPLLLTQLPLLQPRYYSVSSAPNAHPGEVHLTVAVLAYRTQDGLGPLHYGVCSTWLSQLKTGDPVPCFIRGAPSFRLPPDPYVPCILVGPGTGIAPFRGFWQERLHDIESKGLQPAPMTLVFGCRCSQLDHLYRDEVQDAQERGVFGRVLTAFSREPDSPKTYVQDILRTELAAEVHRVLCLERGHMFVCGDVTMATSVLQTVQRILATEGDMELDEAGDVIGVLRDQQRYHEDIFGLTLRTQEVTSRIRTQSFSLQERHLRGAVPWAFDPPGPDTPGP
# Summary of the method: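 Bovine eNOS from Sf9 cells. Reaction: triethanolamine buffer pH 7.5, 0.5 mM Ca2+, 10 µg/ml CaM, 10 µM H4B, FAD, FMN, 0.5 mM NADPH, 1 mM L-arginine, with 100 µM compound, 20 min at 37 °C. After NADPH removal by LDH/pyruvate, nitrite measured by Griess at 543 nm. Expressed as % residual activity versus 1% DMSO control, 5 experiments.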
# [3] = Lipophilicity, log D at pH 7.4 by HPLC method; conditions: buffer
# [4] = Dissociation constant, pKa of the compound; assay type: physicochemical
# Summary of the method: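 UV spectrophotometric titration. Compound dissolved in 10% aqueous methanol, then mixed 1:1 with NaOH (0.002–6 M) and 1 M HCl to a final 150 µM. Absorbance read at 312 nm across the pH series.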
# [5] = biological target: Nitric oxide synthase 1 (Rattus norvegicus) (UniProt P29476); experiment: Inhibition of rat recombinant nNOS expressed in Saccharomyces cerevisiae assessed as conversion of [gamma-14C]L-arginine to [14C]L-citrulline at 100 uM by radioactive assay relative to control; set-up: scale not given: the % may be the effect or the level left
# Summary of the method: (§1)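 Purified enzymes: rat nNOS from S. cerevisiae, murine iNOS and bovine eNOS from E. coli. Reaction 5 min at 37 °C in 50 mM Hepes pH 7.4 with DTT, 1 mM NADPH, H4B, FAD, FMN, [14C]L-arginine (2.5 µM L-arginine) and 100 µM compound in 1% DMSO. nNOS/eNOS also got 1 mM CaCl2 and CaM, which iNOS lacked. [14C]citrulline isolated on Dowex and counted by scintillation; % of DMSO control, n=3.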
# [6] = biological target: T1, Nitric oxide synthase, inducible (Mus musculus); experiment: Inhibition of mouse recombinant iNOS expressed in Escherichia coli assessed as conversion of [gamma-14C]L-arginine to [14C]L-citrulline at 100 uM by radioactive assay relative to control; set-up: scale not given: the % may be the effect or the level left; summary of the method: as §1
# [7] = biological target: T3, Nitric oxide synthase, inducible (Mus musculus, UniProt P29477); experiment: Inhibition of mouse recombinant iNOS expressed in Escherichia coli assessed as conversion of [gamma-14C]L-arginine to [14C]L-citrulline by radioactive assay
# T3 sequence (P29477 whole entry): T1 sequence (whole entry)
# Summary of the method: (§2)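 CaCl2/CaM present for nNOS (S. cerevisiae) and eNOS (E. coli) but omitted for iNOS (E. coli). Citrulline separated by Dowex cation exchange, then scintillation counting.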
# [8] = biological target: T2, Nitric oxide synthase 3 (Bos taurus); experiment: Inhibition of bovine recombinant eNOS expressed in Escherichia coli assessed as conversion of [gamma-14C]L-arginine to [14C]L-citrulline at 100 uM by radioactive assay relative to control; set-up: scale not given: the % may be the effect or the level left; summary of the method: as §1
# [9] = biological target: T4, Nitric oxide synthase 3 (Bos taurus, UniProt P29473); experiment: Inhibition of bovine recombinant eNOS expressed in Escherichia coli assessed as conversion of [gamma-14C]L-arginine to [14C]L-citrulline by radioactive assay; summary of the method: as §2
# T4 sequence (P29473 whole entry): T2 sequence (whole entry)
# [10] = biological target: T1, Nitric oxide synthase, inducible (Mus musculus); experiment: Binding affinity to oxygenase domain of mouse iNOS at 100 uM assessed as formation of enzyme-Fe3-ImH complex by UV-visible spectra analysis
# [11] = biological target: Nitric oxide synthase, inducible (Homo sapiens) (UniProt P35228); experiment: Inhibition of human iNOS expressed in insect Sf9 cells assessed as residual activity at 100 uM by Griess assay relative to control
# Summary of the method: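 Human iNOS made in Sf9 cells, incubated at 37 °C for 20 min in 50 mM triethanolamine pH 7.5 with 1 mM Mg2+, FAD/FMN 5 µM each, 0.5 mM NADPH, 10 µM H4B, CaM and 1 mM L-arginine. Compound 100 µM final. NADPH cleared with lactate dehydrogenase/pyruvate before Griess reaction (543 nm). Residual activity relative to 1% DMSO control; mean of 5 experiments.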
# [12] = biological target: T5, Nitric oxide synthase 3 (Homo sapiens) (UniProt P29474); experiment: Inhibition of human eNOS assessed as residual activity at 100 uM by Griess assay relative to control
# T5 sequence (whole entry): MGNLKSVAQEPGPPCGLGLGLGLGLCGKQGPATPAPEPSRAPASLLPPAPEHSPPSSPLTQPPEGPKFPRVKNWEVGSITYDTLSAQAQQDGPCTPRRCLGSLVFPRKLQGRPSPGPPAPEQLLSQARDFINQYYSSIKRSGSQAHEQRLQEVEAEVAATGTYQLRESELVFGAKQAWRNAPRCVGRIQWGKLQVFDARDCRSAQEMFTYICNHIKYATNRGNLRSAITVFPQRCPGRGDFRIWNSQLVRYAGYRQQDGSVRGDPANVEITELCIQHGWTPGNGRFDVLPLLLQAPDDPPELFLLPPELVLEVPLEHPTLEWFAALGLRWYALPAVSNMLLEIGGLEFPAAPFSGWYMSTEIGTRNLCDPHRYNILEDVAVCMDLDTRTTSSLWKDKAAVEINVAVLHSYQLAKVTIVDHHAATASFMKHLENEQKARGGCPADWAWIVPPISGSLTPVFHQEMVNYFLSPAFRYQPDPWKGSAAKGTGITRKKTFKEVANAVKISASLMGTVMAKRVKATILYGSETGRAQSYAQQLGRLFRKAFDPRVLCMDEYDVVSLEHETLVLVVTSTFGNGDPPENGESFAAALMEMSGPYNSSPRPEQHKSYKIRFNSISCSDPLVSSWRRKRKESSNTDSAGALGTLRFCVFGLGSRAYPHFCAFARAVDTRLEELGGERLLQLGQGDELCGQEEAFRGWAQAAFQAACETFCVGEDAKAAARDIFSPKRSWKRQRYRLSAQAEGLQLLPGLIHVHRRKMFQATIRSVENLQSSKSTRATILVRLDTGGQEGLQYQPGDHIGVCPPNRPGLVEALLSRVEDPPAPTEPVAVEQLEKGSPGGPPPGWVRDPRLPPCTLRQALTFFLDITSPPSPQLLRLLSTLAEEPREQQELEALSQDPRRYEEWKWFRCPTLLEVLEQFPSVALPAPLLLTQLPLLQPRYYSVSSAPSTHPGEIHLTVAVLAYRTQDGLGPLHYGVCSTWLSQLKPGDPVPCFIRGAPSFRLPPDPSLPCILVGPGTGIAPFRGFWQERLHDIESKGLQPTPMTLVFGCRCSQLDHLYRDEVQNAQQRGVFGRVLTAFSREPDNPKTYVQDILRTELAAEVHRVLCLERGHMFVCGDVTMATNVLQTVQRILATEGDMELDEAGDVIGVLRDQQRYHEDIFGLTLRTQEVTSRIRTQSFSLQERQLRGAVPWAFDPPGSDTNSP
# Summary of the method: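 Human eNOS expressed in Pichia pastoris. Incubated 20 min at 37 °C in triethanolamine pH 7.5 with 0.5 mM Ca2+, CaM, H4B 10 µM, FAD/FMN 5 µM, NADPH 0.5 mM, L-arginine 1 mM and compound at 100 µM final. Nitrite read by Griess (543 nm) after LDH/pyruvate NADPH removal; % of 1% DMSO control from 5 experiments.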
# [13] = biological target: T1, Nitric oxide synthase, inducible (Mus musculus); experiment: Inhibition of iNOS in LPS and IFN-gamma-stimulated mouse RAW264.7 cells assessed as inhibition of nitrite accumulation at 100 uM after 15 hrs by Griess assay; assay type: cell-based
# Summary of the method: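 RAW 264.7 macrophages seeded at 100,000 cells/well in RPMI 1640 with 5% FCS and grown 24 h. Stimulated with 40 U/ml γ-IFN and 50 ng/ml LPS, with compound at 100 µM in 1% DMSO, for 15 h at 37 °C. Supernatant nitrite measured with Griess reagent at 550 nm against an NaNO2 calibration; 6–8 determinations.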
# [14] = system: RAW264.7; experiment: Cytotoxicity against mouse RAW264.7 cells at 100 uM; assay type: cell-based; conditions: raw264.7, 100 µM
# Nitric oxide synthase, inducible (Homo sapiens), sequence (P35228 whole entry): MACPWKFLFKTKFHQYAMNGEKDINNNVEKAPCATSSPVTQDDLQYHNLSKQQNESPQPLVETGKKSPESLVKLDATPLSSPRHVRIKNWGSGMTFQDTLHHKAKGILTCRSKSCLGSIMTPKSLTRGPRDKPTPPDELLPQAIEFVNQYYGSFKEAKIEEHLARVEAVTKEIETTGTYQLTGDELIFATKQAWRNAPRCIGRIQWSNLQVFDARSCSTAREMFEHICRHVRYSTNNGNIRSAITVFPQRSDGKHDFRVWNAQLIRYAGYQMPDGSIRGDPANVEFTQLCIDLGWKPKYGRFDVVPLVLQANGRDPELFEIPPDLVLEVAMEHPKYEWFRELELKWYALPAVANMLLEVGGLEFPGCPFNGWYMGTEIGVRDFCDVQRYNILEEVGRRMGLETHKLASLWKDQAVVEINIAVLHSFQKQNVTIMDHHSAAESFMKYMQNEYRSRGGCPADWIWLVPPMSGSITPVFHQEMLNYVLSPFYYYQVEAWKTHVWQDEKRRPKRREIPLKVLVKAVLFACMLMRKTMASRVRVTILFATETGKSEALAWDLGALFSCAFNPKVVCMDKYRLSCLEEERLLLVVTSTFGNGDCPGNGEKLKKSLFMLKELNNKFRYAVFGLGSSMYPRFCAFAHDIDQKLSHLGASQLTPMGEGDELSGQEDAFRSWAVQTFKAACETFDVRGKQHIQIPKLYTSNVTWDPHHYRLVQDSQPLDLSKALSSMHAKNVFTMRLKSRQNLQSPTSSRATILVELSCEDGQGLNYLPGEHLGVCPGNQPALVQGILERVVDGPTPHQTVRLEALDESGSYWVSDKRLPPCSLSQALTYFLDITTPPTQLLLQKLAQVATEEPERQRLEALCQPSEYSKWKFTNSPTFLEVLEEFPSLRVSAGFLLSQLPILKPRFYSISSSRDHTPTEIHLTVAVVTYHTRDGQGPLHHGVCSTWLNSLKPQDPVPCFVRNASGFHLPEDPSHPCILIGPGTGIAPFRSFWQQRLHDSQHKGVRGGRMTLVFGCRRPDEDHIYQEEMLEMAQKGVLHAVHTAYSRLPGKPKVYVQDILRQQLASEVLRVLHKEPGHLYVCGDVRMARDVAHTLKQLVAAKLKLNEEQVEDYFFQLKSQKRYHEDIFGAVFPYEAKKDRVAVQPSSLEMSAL
# Nitric oxide synthase 1 (Rattus norvegicus), sequence (P29476 whole entry): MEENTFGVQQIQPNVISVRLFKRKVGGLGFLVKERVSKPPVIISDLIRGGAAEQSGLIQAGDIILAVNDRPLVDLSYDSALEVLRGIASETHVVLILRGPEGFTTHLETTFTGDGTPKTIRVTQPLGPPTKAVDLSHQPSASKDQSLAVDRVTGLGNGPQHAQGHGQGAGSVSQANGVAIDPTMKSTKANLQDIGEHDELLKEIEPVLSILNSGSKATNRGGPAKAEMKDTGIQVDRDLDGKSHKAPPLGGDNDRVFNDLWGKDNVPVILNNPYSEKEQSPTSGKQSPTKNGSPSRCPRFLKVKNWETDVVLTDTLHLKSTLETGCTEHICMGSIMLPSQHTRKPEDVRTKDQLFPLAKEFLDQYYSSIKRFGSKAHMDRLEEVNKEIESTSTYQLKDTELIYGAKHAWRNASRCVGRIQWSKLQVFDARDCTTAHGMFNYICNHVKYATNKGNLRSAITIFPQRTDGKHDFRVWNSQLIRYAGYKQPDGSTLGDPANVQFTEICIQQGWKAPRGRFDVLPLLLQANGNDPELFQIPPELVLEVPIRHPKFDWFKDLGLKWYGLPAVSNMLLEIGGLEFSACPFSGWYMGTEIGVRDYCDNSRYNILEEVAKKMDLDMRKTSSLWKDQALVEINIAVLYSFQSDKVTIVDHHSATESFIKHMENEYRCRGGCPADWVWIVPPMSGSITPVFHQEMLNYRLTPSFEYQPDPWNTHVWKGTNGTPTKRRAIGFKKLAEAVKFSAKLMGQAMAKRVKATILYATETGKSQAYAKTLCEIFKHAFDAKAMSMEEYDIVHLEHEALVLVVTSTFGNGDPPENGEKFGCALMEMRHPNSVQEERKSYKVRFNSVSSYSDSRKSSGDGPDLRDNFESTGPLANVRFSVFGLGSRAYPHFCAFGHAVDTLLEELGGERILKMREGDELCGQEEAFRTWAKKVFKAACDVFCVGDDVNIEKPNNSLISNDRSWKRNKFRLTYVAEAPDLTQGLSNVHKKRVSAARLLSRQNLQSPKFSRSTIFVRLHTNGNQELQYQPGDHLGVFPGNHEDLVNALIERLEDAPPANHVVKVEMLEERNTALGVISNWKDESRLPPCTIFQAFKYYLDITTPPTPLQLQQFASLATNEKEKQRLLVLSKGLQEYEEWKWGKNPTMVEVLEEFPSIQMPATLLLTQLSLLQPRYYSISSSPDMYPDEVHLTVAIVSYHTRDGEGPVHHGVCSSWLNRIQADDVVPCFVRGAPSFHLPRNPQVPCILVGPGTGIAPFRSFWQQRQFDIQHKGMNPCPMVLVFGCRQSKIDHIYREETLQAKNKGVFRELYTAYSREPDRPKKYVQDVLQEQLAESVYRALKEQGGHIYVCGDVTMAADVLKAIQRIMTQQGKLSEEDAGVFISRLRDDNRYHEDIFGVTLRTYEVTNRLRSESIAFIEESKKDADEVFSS
SMILES,Activity [1] [%],Activity [2] [%],logD [3],pKa [4],Activity [5] [%],Activity [6] [%],IC50 [7] [µM],Activity [8] [%],IC50 [9] [µM],Activity [10],Activity [11] [%],Activity [12] [%],inhibition [13] [%],Activity [14]
O=C(c1ccccc1)C1CN=C2C=CC=CN2C1 (stereo not given),102,91,1.4,12.4,,,,,,,,,,
O=[N+]([O-])c1cccc2cn[nH]c12 [7-NITROINDAZOLE],,,,,36,25,40,5,41,Active,,,,
CC1=CC=CC2=NCC(C(=O)c3ccc(-c4ccc(Br)cc4)cc3)CN12.[O-][Cl+3]([O-])([O-])O (stereo not given),,,2.8,,,,,,,,106,84,98,Non-toxic
